The results in this text go back to PMC11913021 (Journal of Medicinal Chemistry, 2024).

“And” between values parts separate entries of the source, which are not always exact repeats. Identical values can stand only once.

The target in experiment [1] is T1, wild-type PLD1 (Homo sapiens, UniProt Q13393).
T1 sequence (Q13393 1-1036 isoform Q13393-2): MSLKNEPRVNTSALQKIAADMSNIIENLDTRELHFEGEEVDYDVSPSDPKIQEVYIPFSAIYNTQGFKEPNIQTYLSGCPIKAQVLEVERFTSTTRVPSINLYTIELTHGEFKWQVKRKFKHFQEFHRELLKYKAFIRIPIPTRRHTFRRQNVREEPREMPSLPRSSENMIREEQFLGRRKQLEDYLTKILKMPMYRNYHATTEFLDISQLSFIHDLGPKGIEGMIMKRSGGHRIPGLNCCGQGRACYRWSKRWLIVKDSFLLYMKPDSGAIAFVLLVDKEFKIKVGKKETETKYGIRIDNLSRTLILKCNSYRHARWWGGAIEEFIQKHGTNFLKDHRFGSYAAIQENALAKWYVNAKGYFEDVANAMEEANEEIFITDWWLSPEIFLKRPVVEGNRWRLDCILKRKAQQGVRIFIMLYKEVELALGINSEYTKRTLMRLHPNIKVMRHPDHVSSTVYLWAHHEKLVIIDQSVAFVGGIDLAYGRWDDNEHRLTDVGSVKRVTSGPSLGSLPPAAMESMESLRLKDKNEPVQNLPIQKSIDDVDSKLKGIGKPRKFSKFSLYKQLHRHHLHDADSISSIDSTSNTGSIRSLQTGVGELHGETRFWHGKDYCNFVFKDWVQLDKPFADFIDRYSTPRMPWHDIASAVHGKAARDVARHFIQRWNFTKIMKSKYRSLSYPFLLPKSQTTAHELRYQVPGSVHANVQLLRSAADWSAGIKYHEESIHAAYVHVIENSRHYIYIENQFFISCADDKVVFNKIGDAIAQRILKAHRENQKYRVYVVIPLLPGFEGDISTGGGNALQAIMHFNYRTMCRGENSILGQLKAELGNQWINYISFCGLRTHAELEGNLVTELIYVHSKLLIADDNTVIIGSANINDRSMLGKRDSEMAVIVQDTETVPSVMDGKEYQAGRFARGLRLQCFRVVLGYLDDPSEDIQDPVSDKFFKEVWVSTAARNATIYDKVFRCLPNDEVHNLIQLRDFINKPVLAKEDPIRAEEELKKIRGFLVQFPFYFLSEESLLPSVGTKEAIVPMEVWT
In words: PLD activity assay in wild-type PLD1-transfected cells. In kind it is cell-based.

The test system of experiment [2] is A549 cells. In words: WST-1 cell viability assay, A549. It is filed as cell-based. The following applies: read-out: IC50 of viability; A549, WST-1, 48 h. In a few lines:
(§1)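 Cells grown in DMEM or RPMI 1640 with 10% FBS and 1% penicillin/streptomycin at 37 °C, 5% CO2. Seeded at 5 × 10^3 cells/well and held 24 h at 37 °C, then exposed to test compound for 48 h. WST-1 absorbance was read at 450 nm, in triplicate. IC50 was taken as the concentration giving 50% growth inhibition versus control.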
Background: Tetrazolium assays rely on reduction of a dye to a coloured formazan, in cell work by metabolically active cells.

The test system of experiment [3] is HCT116 cells. As to the kind of experiment: WST-1 cell viability assay, HCT116. It is filed as cell-based. The following applies: read-out: IC50 of viability; HCT116, WST-1, 48 h. In a few lines:
as §1

For experiment [4], the system named is Calu6 lung cancer cells. As to the kind of experiment: WST-1 cell viability assay, Calu6. In kind it is cell-based. The following applies: read-out: IC50 of viability; Calu6, WST-1, 48 h. Summed up: as §1
The subject of experiment [5] is A549 cells. In words: Colony-forming assay. It is filed as cell-based. In a few lines:
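Cells seeded at 500–1,000 per well; test compound added 48 h after seeding, with 48 h exposure. Medium was changed every 3 days and cultures kept 10 days. Colonies were fixed in 4% PFA for 20 min, stained with crystal violet for 30 min, and counted by image analysis.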

For experiment [6], the system named is A549 cells. In words: Transwell migration and invasion assay. In kind it is cell-based. In a few lines:
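Cells at 5 × 10^4 cells/ml in serum-free medium placed in 8 μm pore transwell chambers; for invasion the chambers were Matrigel-precoated. After 24 h, non-migrated cells were swabbed off. Cells on the underside were fixed in 4% PFA for 20 min, stained with crystal violet for 10 min, and counted by light microscopy.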

Experiment [7] deals with KRAS. In words: RAS activation assay in KRAS-transfected cells. It is filed as cell-based. Summed up: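 Cells treated with test compound for 24 h and lysed with protease inhibitor, then spun at 13,000 rpm for 10 min at 4 °C. Lysate (800 μg) was incubated overnight at 4 °C with GST-Raf1-RBD beads and washed three times. Bound RAS-GTP was eluted in SDS buffer, heated at 100 °C for 5 min, and immunoblotted for RAS.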

Experiment [8] relates to CD24, CD47, PD-L1, CRT. As to the kind of experiment: Flow cytometry of “don’t eat-me” and “eat-me” signals in A549 cells. In kind it is cell-based.
For experiment [9], the system named is A549 cells. As to the kind of experiment: In vitro phagocytosis assay. In kind it is cell-based, human. The following applies: A549 cocultured with PMA-activated THP-1. Summed up: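 A549 cells treated with test compound for 48 h in RPMI with 10% FBS, then labelled with 1 μM CFSE. THP-1 cells were differentiated with PMA for 36 h, and 5 × 10^5 were co-incubated with equal CFSE-labelled cells in serum-free RPMI for 2 h. After Fc block and PerCP-Cy5.5 anti-CD11b staining (20 min, 4 °C), CFSE+CD11b+ cells were counted by flow cytometry in at least three independent experiments.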

In the case of “N-(3,5-Bis(trifluoromethyl)phenyl)-3-(1H-indol-3-yl)propanamide [3r]”, the PLD activity entry in [1] is recorded as “significantly suppressed”. The IC50 in experiment [2] was 18 µM and 18.4 µM. Moreover, the IC50 in [3] was 29 µM and 29.1 µM. The IC50 in experiment [4] stood at 19 µM. The colony formation result in [5] is reported as “significantly inhibited”. In [6], the invasion result is given as “significantly inhibited” and the migration result is “significantly inhibited”. For the same substance, in experiment [7], the KRAS activation result is recorded as “inhibited”. In experiment [8], the “expression of “don’t eat-me” signals” value is “reduced” and the “expression of “eat-me” signals” value is recorded as “enhanced”. In addition, the “CD11b^+CFSE^+ macrophages (phagocytosis)” value in experiment [9] was “significantly increased”.

Usually IC50 stands for the concentration that gives 50% inhibition.
